Data reported in article PMC7983942 (Clinical Pharmacology and Therapeutics, 2020).

Molecular target: T1, OCT1 (Homo sapiens, UniProt O15245)
T1 sequence (O15245 1-554): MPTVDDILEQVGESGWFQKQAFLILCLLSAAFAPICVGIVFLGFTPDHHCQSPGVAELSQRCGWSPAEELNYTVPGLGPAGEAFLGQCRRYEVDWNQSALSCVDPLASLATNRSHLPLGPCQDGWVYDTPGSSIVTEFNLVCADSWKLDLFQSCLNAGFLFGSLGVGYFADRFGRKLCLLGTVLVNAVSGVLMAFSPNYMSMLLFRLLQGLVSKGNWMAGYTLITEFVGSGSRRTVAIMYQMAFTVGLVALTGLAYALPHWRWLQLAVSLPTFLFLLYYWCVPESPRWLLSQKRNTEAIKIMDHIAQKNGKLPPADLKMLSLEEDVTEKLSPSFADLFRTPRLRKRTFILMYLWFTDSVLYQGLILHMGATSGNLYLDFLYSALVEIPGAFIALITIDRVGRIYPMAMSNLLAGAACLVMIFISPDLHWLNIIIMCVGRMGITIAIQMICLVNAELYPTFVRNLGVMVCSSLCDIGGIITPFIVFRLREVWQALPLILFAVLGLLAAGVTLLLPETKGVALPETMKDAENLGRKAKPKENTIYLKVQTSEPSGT
Test: Uptake into transporter-transfected vs wild-type HEK293 cells
Format: in vitro ADME
Conditions: metformin 20 µM, two to four minutes
Method in brief: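 Transfected HEK293 lines were OAT2 and OCT1, each run against wild-type cells, seeded on poly-D-lysine plates. Culture was 48 h at 37°C in DMEM with 10% FBS plus 1% gentamycin, 1% sodium pyruvate and 50 µg/mL hygromycin B. Probes were cyclic GMP 0.5 µM (OAT2) and metformin 20 µM (OCT1), over 2–4 min; test compound was 1 µM for 2 min. After four ice-cold washes and methanol lysis, the uptake ratio versus wild-type and the ratio of ratios were derived; n=3 in one experiment.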

Compound: CN(C)C(=N)N=C(N)N [metformin]
- Uptake ratio (vs. wild‐type HEK293 cells), probe: 15.4 ± 1.06
